In ChEMBL document CHEMBL1137876, “Synthesis and biological evaluation of novel cytotoxic phospholipids for prostate cancer” (Bioorg Med Chem Lett, 2004):

Key:
[1] = Concentration required to inhibit proliferation of PPC-1 prostate cancer cell lines; format: functional, cell-based; details: Homo sapiens
Method in brief: (§1)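 SRB assay. Cells were exposed to compound at 0–100 µM for 96 h, then fixed with 10% trichloroacetic acid, washed five times with water, air dried overnight and stained with SRB. Protein-bound dye was read at 540 nm.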

[2] = Concentration required to inhibit tumor growth in RH7777 cells; format: functional, cell-based; method in brief: as §1
[3] = tested on: PC-3; assay: Concentration required to inhibit proliferation of PC-3 prostate cancer cell lines; format: functional, cell-based; details: Homo sapiens; method in brief: as §1
[4] = Concentration required to inhibit proliferation of TSU prostate cancer cell lines; format: functional, cell-based; details: Homo sapiens; method in brief: as §1
[5] = tested on: DU-145; assay: Concentration required to inhibit proliferation of DU-145 prostate cancer cell lines; format: functional, cell-based; details: Homo sapiens; method in brief: as §1
[6] = tested on: LNCaP; assay: Concentration required to inhibit proliferation of LNCaP prostate cancer cell lines; format: functional, cell-based; details: Homo sapiens; method in brief: as §1
[7] = tested on: CHO; assay: Concentration required to inhibit tumor growth in CHO cells; format: functional, cell-based; details: Cricetulus griseus; method in brief: as §1
[8] = tested on: LNCaP; assay: Concentration required to inhibit proliferation of LNCaP prostate cancer cell lines; NA denotes not active; format: functional, cell-based, Homo sapiens; method in brief: as §1
[9] = tested on: PC-3; assay: Concentration required to inhibit proliferation of PC-3 prostate cancer cell lines; NA denotes not active; format: functional, cell-based, Homo sapiens; method in brief: as §1
[10] = Concentration required to inhibit proliferation of TSU prostate cancer cell lines; NA denotes not active; format: functional, cell-based, Homo sapiens; method in brief: as §1
[11] = tested on: DU-145; assay: Concentration required to inhibit proliferation of DU-145 prostate cancer cell lines; NA denotes not active; format: functional, cell-based, Homo sapiens; method in brief: as §1

CCCCCCCC/C=C/CCCCCCCCNC(=O)[C@@H](N)CO
IC50 [1]: 5.1 µM
IC50 [2]: 6.8 µM
IC50 [3]: 5.9 µM
IC50 [4]: 5.5 µM
IC50 [5]: 6.9 µM
IC50 [6]: 6.6 µM
IC50 [7]: 5.2 µM

CCCCCCCC/C=C/CCCCCCCCC(=O)NCCOP(=O)(O)O
IC50 [1]: 50 µM
IC50 [2]: > 50 µM
IC50 [3]: > 50 µM
IC50 [8]: Not Active
IC50 [4]: > 50 µM
IC50 [5]: > 50 µM
IC50 [7]: > 50 µM

CCCCCCCC/C=C/CCCCCCCCC(=O)NCCO
IC50 [1]: > 20 µM
IC50 [2]: > 20 µM
IC50 [9]: Not Active
IC50 [10]: Not Active
IC50 [8]: Not Active
IC50 [11]: Not Active
IC50 [7]: > 20 µM

CCCCCCCCNC(=O)[C@H](CO)NC(=O)CCCCCCC
IC50 [1]: 81.2 µM
IC50 [3]: 81.5 µM
IC50 [4]: 93.8 µM
IC50 [5]: > 100 µM
IC50 [6]: > 100 µM
IC50 [7]: > 100 µM

O=c1[nH]cc(F)c(=O)[nH]1 [FLUOROURACIL]
IC50 [6]: 4.9 µM
